Reference: article PMC11757988 (Scientific Reports, 2025)

Legend:
[1] = Blood compatibility study; format: cell-based; conditions: rat, heparinized whole blood
Outline: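 Rat heparinized blood (0.2 mL) added to 3 mL normal saline containing test material at 1000 µg/mL, saline-only negative and distilled-water positive controls; 1 h at 37 °C with shaking; centrifuged 6000 rpm, 20 min; filtered supernatant read at 545 nm for released hemoglobin; activity = (sample − negative control absorbance)/positive control absorbance.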

[2] = Thermogravimetric analysis; format: physicochemical; conditions: TGA
Outline: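 Samples of about 5 mg in platinum pans heated from 5 °C to 900 °C at 10 °C per min under nitrogen flowing at 60 mL per min; percentage weight loss recorded against temperature.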

[3] = In vivo pharmacokinetic study, intravenous; design: species or system female Wistar rats; conditions: rat
Outline: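 Eight-week-old female Wistar rats (250 ± 10 g), single i.v. dose of test compound solution at 10 mg/kg (nanoparticles at equivalent dose), saline control group. Tail-vein blood (300 µL) at 1–38 h into heparinized tubes; plasma by chilled centrifugation; acetonitrile protein precipitation, nitrogen drying, methanol reconstitution; HPLC-UV with plasma calibration 0.5–20 µg/mL; mean ± SD, n = 6.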

[4] = female, Wistar, plasma, iv, 10 mg/kg
[5] = i.v., DZ 10 mg/kg equivalent, n = 6, listed as DZ-Solution

O=c1c(-c2ccc(O)cc2)coc2cc(O)ccc12 [DZ, daidzein]
hemolysis at 1 h, 1000 µg/mL [1]: 0.98 ± 0.14%
Temperature at which decomposition started [2]: 340–350 °C
MRT inf [3, 4]: 2.97 ± 0.95 h
Tmax [3, 4]: 1 ± 0.78 h
AUC(0-inf) ([3]; female, Wistar, plasma, iv, 10 mg/kg, AUC0−∞, DZ 10 mg/kg equivalent, n = 6): 2300 µg·h/mL
Cmax ([3]; female, Wistar, plasma, iv, 10 mg/kg, C max, DZ 10 mg/kg equivalent, n = 6): 382 µg/mL
half-life ([3]; female, Wistar, plasma, iv, 10 mg/kg, t1/2, rat, DZ 10 mg/kg equivalent, n = 6): 3.45 h
AUC0−∞ [3, 5]: 2299.73 ± 0.67 µg·h/mL
C max [3, 5]: 381.59 ± 1.12 µg/mL
t1/2 [3, 5]: 3.44 ± 0.44 h
